ChEMBL document CHEMBL1155193, “Acyloxymethyl esterification of nodularin-R and microcystin-LA produces inactive protoxins that become reactivated and produce apoptosis inside intact cells” (J Med Chem, 2009)
The source made the active and inactive calls. No cut-off for these calls is given here. Starred links: 1 amine or outer side, 2 acyl side, 3 side chain; linkers in the order of their positions; H or OH if unused. Positions of bridges follow the written chain, without caps; N, C: chain ends. Non-standard residues stand in square brackets, D forms with d. Residues, ends and D or L forms follow the SMILES beside them. Adda = CO[C@@H](Cc1ccccc1)[C@@H](C)/C=C(C)/C=C/[C@H](N[*:1])[C@H](C)C(=O)[*:2]; X1 = CC(C)C[C@H](N[*:1])C(=O)C[C@@H](C(=O)O)[C@H](C)C(=O)[*:2]; dAsp(3S-Me) = C[C@H](C(=O)[*:3])[C@@H](N[*:1])C(=O)[*:2]; d(γGlu) = O=C(O)[C@@H](CCC(=O)[*:2])N[*:1]; NMeDha = C=C(NC)C(=O)O

Assays:
[1] = Lipophilicity, logD at pI; assay type: physicochemical; settings: octanol/water
Procedure, shortened: (§1)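 In silico estimate under a standard ionic condition (0.1 M Cl⁻, 0.1 M Na⁺/K⁺) at pI and at pH 7.4. pKa was estimated in macro mode at 310 K.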

NIH3T3 [2] = experiment: Induction of apoptosis in Swiss mouse 3T3 cells assessed as appearance of apoptotic morphology at 100 uM injected directly into intact cells after 3 hrs by Hoechst 33342 staining-based fluorescence microscopy in presence of esterase; assay type: cell-based; settings: nih3t3, 3 h
Hepatocyte [3] = experiment: Cytotoxicity against Wistar rat hepatocytes harboring transporter Oatp1b2 assessed as appearance of polarized cell blebbing at 0.2 uM after 90 mins by differential interference contrast microscopy; assay type: ADME, cell-based; settings: 1.5 h
Hepatocyte [4] = experiment: Cytotoxicity against Wistar rat hepatocytes harboring transporter Oatp1b2 assessed as appearance of polarized cell blebbing at 80 nM after 90 mins by differential interference contrast microscopy; assay type: ADME, cell-based; settings: 1.5 h, 0.08 µM
NIH3T3 [5] = experiment: Induction of apoptosis in Swiss mouse 3T3 cells up to 120 uM after 3 hrs by Hoechst 33342 staining-based fluorescence microscopy; assay type: cell-based; settings: nih3t3, 3 h
Procedure, shortened: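 Swiss 3T3 mouse fibroblasts kept in RPMI with 10% FCS at 37 °C, 5% CO₂. About 7000 cells per well were exposed to various toxin concentrations for 3 h in fresh serum-free medium. The incubation was stopped with buffered formaldehyde containing Hoechst 33342, and apoptosis was scored by fluorescence and DIC microscopy. Mean ± SEM of three experiments.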

[6] = Lipophilicity, logD at pH 7.4; assay type: physicochemical; settings: buffer; procedure, shortened: as §1
Hepatocyte [7] = experiment: Cytotoxicity against Wistar rat hepatocytes harboring transporter Oatp1b2 assessed as appearance of polarized cell blebbing at 4 uM after 90 mins by differential interference contrast microscopy; assay type: ADME, cell-based; settings: 1.5 h
[8] = Stability assessed as formation of nodularin-R by HPLC analysis in presence of pig liver esterase; assay type: ADME; settings: isolated protein
Hepatocyte [9] = experiment: Cytotoxicity against Wistar rat hepatocytes harboring transporter Oatp1b2 assessed as appearance of polarized cell blebbing at 60 nM after 90 mins by differential interference contrast microscopy; assay type: ADME, cell-based; settings: 1.5 h, 0.06 µM
[10] = target: Serine/threonine-protein phosphatase 2A catalytic subunit alpha isoform (Oryctolagus cuniculus) (UniProt P67777); experiment: Displacement of [125]MC-YR from rabbit skeletal muscle protein phosphatase 2A after 1 hr; assay type: tissue-based; settings: Muscle tissue
Sequence of Serine/threonine-protein phosphatase 2A catalytic subunit alpha isoform (Oryctolagus cuniculus) (P67777 whole entry, canonical isoform): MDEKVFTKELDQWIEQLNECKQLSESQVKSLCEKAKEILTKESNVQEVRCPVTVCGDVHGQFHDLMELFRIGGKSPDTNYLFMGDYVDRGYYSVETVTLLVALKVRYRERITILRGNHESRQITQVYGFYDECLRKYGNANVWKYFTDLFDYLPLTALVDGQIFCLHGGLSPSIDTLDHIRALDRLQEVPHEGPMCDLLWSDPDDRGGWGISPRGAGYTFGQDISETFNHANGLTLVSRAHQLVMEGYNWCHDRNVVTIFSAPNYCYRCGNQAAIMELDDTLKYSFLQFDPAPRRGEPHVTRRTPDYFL

SMILES	logD [1]	Activity (NIH3T3 [2])	Activity (Hepatocyte [3])	Activity (Hepatocyte [4])	Activity (NIH3T3 [5])	logD [6]	Activity (Hepatocyte [7])	Stability [8]	logD ([6]; read-out: logD)	Activity (Hepatocyte [9])	Activity [10]
C=C1C(=O)N[C@H](C)C(=O)N[C@@H](CC(C)C)C(=O)C[C@@H](C(=O)O)[C@H](C)C(=O)N[C@@H](C)C(=O)N[C@@H](/C=C/C(C)=C/[C@H](C)[C@H](Cc2ccccc2)OC)[C@H](C)C(=O)N[C@@H](C(=O)O)CCC(=O)N1C [MICROCYSTIN-LA] ([NMeDha][dA][X1]A[Adda][dE]-OH; lactam N-6)	0.3										
C=C1C(=O)N[C@H](C)C(=O)N[C@@H](CC(C)C)C(=O)N[C@@H](C(=O)O)[C@H](C)C(=O)N[C@@H](CCCNC(=N)N)C(=O)N[C@@H](/C=C/C(C)=C/[C@H](C)[C@H](Cc2ccccc2)OC)[C@H](C)C(=O)N[C@@H](C(=O)O)CCC(=O)N1C [MICROCYSTIN-LR] (R[Adda][d(γGlu)][NMeDha][dA]L[dAsp(3S-Me)]-OH; lactam N-7)		Toxic	Toxic								
C/C=C1/C(=O)N[C@@H](C(=O)O)[C@H](C)C(=O)N[C@@H](CCCNC(=N)N)C(=O)N[C@@H](/C=C/C(C)=C/[C@H](C)[C@H](Cc2ccccc2)OC)[C@H](C)C(=O)N[C@@H](C(=O)O)CCC(=O)N1C [NODULARIN]	-3.1	Toxic		Toxic							
C/C=C1/NC(=O)CC[C@H](C(=O)O)NC(=O)[C@@H](C)[C@H](/C=C/C(C)=C/[C@H](C)[C@H](Cc2ccccc2)OC)NC(=O)[C@H](CCC/N=C2/N=C(c3ccccc3)C(O)N2)NC(=O)[C@@H](C)[C@H](C(=O)O)NC1=O (some centres undefined)	-1.4	Toxic			< 20%	-4.8	Toxic				
C/C=C1/NC(=O)CC[C@H](C(=O)OCOC(=O)CC)NC(=O)[C@@H](C)[C@H](/C=C/C(C)=C/[C@H](C)[C@H](Cc2ccccc2)OC)NC(=O)[C@H](CCCNC(=N)N)NC(=O)[C@@H](C)[C@H](C(=O)OCOC(=O)CC)NC1=O	1.6	Toxic			< 20%			Unstable	-0.7	Toxic	
C/C=C1/NC(=O)CC[C@H](C(=O)OCOC(C)=O)NC(=O)[C@@H](C)[C@H](/C=C/C(C)=C/[C@H](C)[C@H](Cc2ccccc2)OC)NC(=O)[C@H](CCCNC(=N)N)NC(=O)[C@@H](C)[C@H](C(=O)OCOC(C)=O)NC1=O	0.4	Toxic			< 20%			Unstable	-2	Toxic	inactive
